Reference: PMC7288582 (ACS Omega, 2020)

How the values were obtained:
[1] = biological target: T1, LOX (Glycine max, UniProt P08170); experiment: LOX inhibition, spectrophotometric assay; type: biochemical
T1 sequence (P08170 1-839): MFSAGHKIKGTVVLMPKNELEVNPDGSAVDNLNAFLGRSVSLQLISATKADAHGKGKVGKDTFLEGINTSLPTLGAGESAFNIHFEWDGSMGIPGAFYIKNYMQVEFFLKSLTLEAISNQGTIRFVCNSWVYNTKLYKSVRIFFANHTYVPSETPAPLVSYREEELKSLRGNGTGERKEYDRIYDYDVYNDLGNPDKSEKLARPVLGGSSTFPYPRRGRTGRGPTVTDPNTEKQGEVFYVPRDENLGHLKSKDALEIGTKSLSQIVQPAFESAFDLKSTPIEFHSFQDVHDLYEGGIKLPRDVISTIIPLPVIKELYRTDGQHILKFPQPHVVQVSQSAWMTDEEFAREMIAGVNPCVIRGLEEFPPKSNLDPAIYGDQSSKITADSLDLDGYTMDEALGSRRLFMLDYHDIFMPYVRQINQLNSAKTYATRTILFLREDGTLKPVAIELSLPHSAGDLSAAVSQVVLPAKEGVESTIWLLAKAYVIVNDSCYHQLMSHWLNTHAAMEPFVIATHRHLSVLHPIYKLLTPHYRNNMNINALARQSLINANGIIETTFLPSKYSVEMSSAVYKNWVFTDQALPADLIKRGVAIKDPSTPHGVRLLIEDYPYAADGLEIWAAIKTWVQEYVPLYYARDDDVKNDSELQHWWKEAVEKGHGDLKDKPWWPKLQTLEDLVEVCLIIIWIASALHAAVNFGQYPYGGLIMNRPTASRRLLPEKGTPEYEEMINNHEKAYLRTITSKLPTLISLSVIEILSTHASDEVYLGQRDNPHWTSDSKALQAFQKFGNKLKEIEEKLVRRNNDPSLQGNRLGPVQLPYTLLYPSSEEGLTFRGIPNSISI

[2] = biological target: T2, α-amylase from hog pancreas (Sus scrofa, UniProt P00690); experiment: biochemical
T2 sequence (P00690 16-511): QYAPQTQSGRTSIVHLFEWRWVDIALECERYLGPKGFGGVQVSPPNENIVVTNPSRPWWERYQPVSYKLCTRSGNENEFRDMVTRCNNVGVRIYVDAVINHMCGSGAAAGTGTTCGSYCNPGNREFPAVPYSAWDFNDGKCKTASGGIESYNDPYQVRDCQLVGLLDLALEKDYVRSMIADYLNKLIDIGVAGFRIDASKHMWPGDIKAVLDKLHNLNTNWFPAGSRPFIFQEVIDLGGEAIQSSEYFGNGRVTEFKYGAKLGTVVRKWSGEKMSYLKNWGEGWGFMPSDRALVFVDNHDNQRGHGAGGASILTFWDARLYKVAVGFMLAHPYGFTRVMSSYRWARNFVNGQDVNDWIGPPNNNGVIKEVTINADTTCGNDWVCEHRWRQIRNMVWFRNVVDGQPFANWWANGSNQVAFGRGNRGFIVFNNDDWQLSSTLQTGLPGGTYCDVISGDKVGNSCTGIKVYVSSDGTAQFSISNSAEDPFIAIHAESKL

[3] = biological target: α-glucosidase from Saccharomyces cerevisiae (Saccharomyces cerevisiae, UniProt P53341); experiment: α-Glucosidase inhibition assay; type: biochemical
[4] = DPPH radical scavenging assay; settings: antioxidant activity
Procedure, shortened: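 Test material was polyphenolic-rich plant extracts from pressurized 50% ethanol extraction at 80 °C, microfiltration at 0.45 μm, then nanofiltration on a 200–300 Da polyamide membrane. A modified literature method was used: graded concentrations of extract or standard were mixed with methanolic DPPH solution and absorbance was read at 519 nm. Data were reported as mean ± standard deviation (n = 3).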

Sequence of α-glucosidase from Saccharomyces cerevisiae (P53341 whole entry): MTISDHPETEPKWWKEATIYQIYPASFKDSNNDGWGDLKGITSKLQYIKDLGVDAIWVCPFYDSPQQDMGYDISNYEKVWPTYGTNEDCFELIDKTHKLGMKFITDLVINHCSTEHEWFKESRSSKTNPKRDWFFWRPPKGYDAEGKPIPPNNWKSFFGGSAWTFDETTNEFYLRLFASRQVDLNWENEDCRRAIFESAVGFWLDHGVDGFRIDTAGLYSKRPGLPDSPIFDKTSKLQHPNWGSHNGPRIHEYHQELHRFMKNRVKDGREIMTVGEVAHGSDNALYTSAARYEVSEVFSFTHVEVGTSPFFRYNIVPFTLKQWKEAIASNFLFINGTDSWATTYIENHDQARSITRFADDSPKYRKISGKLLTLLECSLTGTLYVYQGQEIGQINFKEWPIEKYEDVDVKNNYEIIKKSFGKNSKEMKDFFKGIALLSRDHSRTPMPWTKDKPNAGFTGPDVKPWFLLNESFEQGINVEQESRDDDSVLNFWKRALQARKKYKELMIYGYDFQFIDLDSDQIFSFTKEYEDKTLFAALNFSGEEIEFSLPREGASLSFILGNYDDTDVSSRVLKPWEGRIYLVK

IC50 [1]	IC50 [2]	DPPH, EC50 [4]	Compound	IC50 [3]
306 µM	2.55 µM		O=C(/C=C/c1ccc(O)c(O)c1)O[C@H](Cc1ccc(O)c(O)c1)C(=O)O [rosmarinic acid]	12 µM
		3.6 ± 0.2 µg/mL	O=C1O[C@H]([C@@H](O)CO)C(O)=C1O [ascorbic acid (vitamin C), ascorbic acid]	
230 µM	5.19 µM		O=C(/C=C/c1ccc(O)c(O)c1)O[C@@H]1C[C@](O)(C(=O)O)C[C@@H](O)[C@H]1O [chlorogenic acid]	
212 µM	20.8 µM		O=c1c(O[C@@H]2O[C@H](CO)[C@@H](O)[C@H](O)[C@H]2O)c(-c2ccc(O)c(O)c2)oc2cc(O)cc(O)c12 [isoquercitrin, quercetin-3-β-qlucoside]	16.8 µM

Compound	IC50 [1]	IC50 [2]	DPPH, EC50 [4]	IC50 [3]
C[C@@H]1O[C@@H](OC[C@H]2O[C@@H](Oc3c(-c4ccc(O)c(O)c4)oc4cc(O)cc(O)c4c3=O)[C@H](O)[C@@H](O)[C@@H]2O)[C@H](O)[C@H](O)[C@H]1O [rutin]	75.8 µM	18.7 µM		10.8 µM
O=c1cc(-c2ccc(O)c(O)c2)oc2cc(O)cc(O)c12 [luteolin]	109 µM	68.2 µM		100 µM
